NPY Y1 blocker: NPY-Y1 (human) receptor antagonism | P25929 | HEK293-CNG Y1 cells, membrane potential fluorescence; NPY at EC95, then isoproterenol | inhibition, % at 3.6 µM | 1% of 200,000 active | AID 1040;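 active means inhibition above the campaign mean inhibition of all tested compounds plus 3 SD, cut at about 20% in these data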;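 further: 0% = DMSO wells given NPY plus isoproterenol and 100% = isoproterenol alone without NPY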
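Material: HEK293 Y1/CNG channel cell line | Also added: NPY (25 nM), isoproterenol (1 µM), Ro 20-1724 (25 µM) | Compound: One concentration, 3.6 µM, in 0.4% DMSO | Schedule: 3 h dye uptake, 1 h room-temperature compound, 45 min post-isoproterenol | Signal: Membrane-potential fluorescent dye readout | Read-out: % inhibition of NPY effect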
NPY-Y2 antag: NPY-Y2 (human) receptor antagonism. P49146. NPY-Y2 expressing cells, antagonist mode. inhibition, % at 2.7 µM. 0.99% of 140,000 active; in the data active means inhibition above about 17%;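 further: 0% = vehicle with agonist challenge and 100% = reference antagonist with challenge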
Target sequence (P49146 whole entry, looked up): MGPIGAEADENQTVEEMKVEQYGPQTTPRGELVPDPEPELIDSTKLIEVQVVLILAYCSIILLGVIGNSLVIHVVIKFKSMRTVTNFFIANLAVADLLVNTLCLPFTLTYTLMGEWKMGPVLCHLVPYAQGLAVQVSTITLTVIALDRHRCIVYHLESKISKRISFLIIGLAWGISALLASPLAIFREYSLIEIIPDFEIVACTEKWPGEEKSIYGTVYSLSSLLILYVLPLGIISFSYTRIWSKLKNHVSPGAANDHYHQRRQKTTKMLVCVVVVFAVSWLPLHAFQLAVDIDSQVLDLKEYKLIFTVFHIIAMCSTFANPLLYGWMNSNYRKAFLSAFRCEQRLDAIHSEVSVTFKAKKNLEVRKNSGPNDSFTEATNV
NPY-Y2 PAM-ag: potentiators or agonists of human neuropeptide Y receptor Y2; P49146; cells expressing NPY-Y2, potentiator/agonist read-out; activation, % at 3.6 µM; 0.45% of 220,000 active; AID 1359; in the data active means activation above about 27%;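 further: cells stimulated with NPY near EC25 plus isoproterenol at EC100; 0% = vehicle plus submaximal agonist and 100% = vehicle plus saturating agonist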
NPY1 pot ag: potentiates or activates human NPY-Y1 receptor; NPY-Y1 expressing cells, potentiator/agonist activation; P25929; activation, % at 3.6 µM; 0.37% of 220,000 active; AID 1304; in the data active means activation above about 33%, passing the limit was not always enough;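 further: cells stimulated with NPY at EC10 then isoproterenol at EC100; 0% = low agonist plus stimulus and 100% = saturating agonist plus stimulus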
The depositor's hits bear a star. Rows were chosen to be rich in hits. Some 1.8% of all compounds tested hit in one or more screens of this group.

What do the screens show for `COc1cccc(C(=O)NC(c2ccccc2)C2CCCC2)c1` (stereo unspecified)?
NPY Y1 blocker: 21.8*; NPY-Y2 PAM-ag: -9.0; NPY1 pot ag: 7.4

What do the screens show for `N#CC(C#N)=Cc1ccccc1OCc1ccccc1`?
NPY-Y2 PAM-ag: 1.8; NPY1 pot ag: 16.7

How did c1ccc(N2CCN(c3ncnc4c3oc3ccccc34)CC2)cc1 do in these assays?
NPY Y1 blocker: 23.0*; NPY-Y2 antag: 21.7*; NPY-Y2 PAM-ag: -23.5; NPY1 pot ag: -14.4

What do the screens show for `C[C@]12CCC(=O)C=C1[C@H](O)C[C@@H]1[C@@H]2[C@@H](O)C[C@@]2(C)[C@H]1CC[C@]2(O)C(=O)CO`?
NPY Y1 blocker: -12.8; NPY-Y2 antag: 0.5; NPY-Y2 PAM-ag: 101.3*; NPY1 pot ag: 117.0*

How did COC(=O)Cc1c[nH]c2ccc(OCC(O)CNC(C)C)cc12 (stereo unspecified) do in these assays?
NPY Y1 blocker: -14.2; NPY-Y2 antag: 0.0; NPY-Y2 PAM-ag: 88.1*; NPY1 pot ag: 101.3*

How did Cc1cccc(Nc2nc(-c3ccncc3)cs2)c1 do in these assays?
NPY Y1 blocker: -20.7; NPY-Y2 PAM-ag: 35.0*; NPY1 pot ag: 47.0*

What do the screens show for `O=C(Nc1ccccc1)N(c1ccccc1)C1C=CS(=O)(=O)C1` (stereo unspecified)?
NPY-Y2 PAM-ag: 10.6; NPY1 pot ag: -12.8

Results for COc1ccccc1N1CCN(C(c2ccc(C)cc2)c2nnnn2C(C)C)CC1 (stereo unspecified) ?
NPY Y1 blocker: 14.4; NPY-Y2 antag: 15.4; NPY-Y2 PAM-ag: -13.0; NPY1 pot ag: 5.4

Results for Cc1ccc(OCC(O)Cn2c(=N)n(Cc3ccccc3)c3ccccc32)cc1 (stereo unspecified) ?
NPY Y1 blocker: 23.4*; NPY-Y2 antag: 31.7*; NPY-Y2 PAM-ag: -22.6; NPY1 pot ag: -42.9

How did COc1cc(OC)cc(C(=O)N[C@H](C(=O)OCC(=O)N2CCc3ccccc32)C(C)C)c1 do in these assays?
NPY Y1 blocker: -5.6; NPY-Y2 PAM-ag: -1.6; NPY1 pot ag: -12.3

Results for O=C(CCn1cnnn1)Nc1ccccc1 ?
NPY Y1 blocker: -0.3; NPY-Y2 PAM-ag: 20.9; NPY1 pot ag: 15.4

How did Nc1ccc(Br)c2c1C(=O)c1ccccc1C2=O do in these assays?
NPY Y1 blocker: -8.5; NPY-Y2 antag: -4.9; NPY-Y2 PAM-ag: 31.7; NPY1 pot ag: 33.5

What do the screens show for `O=C(N/N=C/c1ccncc1)c1ccccc1OCc1ccc(Br)cc1`?
NPY Y1 blocker: 32.4*; NPY-Y2 antag: 42.6*; NPY-Y2 PAM-ag: -53.6; NPY1 pot ag: -116.6

Results for Cc1ccccc1CSc1nnc(-c2cccs2)n1Cc1ccco1 ?
NPY Y1 blocker: 22.7*; NPY-Y2 antag: 24.2*; NPY-Y2 PAM-ag: -6.9; NPY1 pot ag: -4.5

How did Cc1ccc(SCCC(=O)OCC(=O)Nc2ccc(S(N)(=O)=O)cc2)cc1 do in these assays?
NPY-Y2 PAM-ag: -16.5; NPY1 pot ag: -42.7

What do the screens show for `N#Cc1nccnc1N1CCN(C(=O)Nc2ccccc2)CC1`?
NPY-Y2 PAM-ag: 3.2; NPY1 pot ag: 9.8

Results for Cc1ccc(NC(=O)CSc2nc3ccccc3c(=O)n2CCCN2CCCCC2)cc1C ?
NPY Y1 blocker: 38.1*; NPY-Y2 antag: 33.5*; NPY-Y2 PAM-ag: -54.2; NPY1 pot ag: -96.5

Results for COC(=O)c1cn(-c2ccccc2)nc1-c1ccc(OC)cc1 ?
NPY Y1 blocker: 7.1; NPY-Y2 PAM-ag: -3.8; NPY1 pot ag: -26.6

How did CSc1nnc(C)c(=O)n1COC(=O)COc1ccc(Cl)cc1 do in these assays?
NPY Y1 blocker: -5.4; NPY-Y2 PAM-ag: -2.2; NPY1 pot ag: 4.9

Results for COc1ccc(CN(CCN(C)C)Cc2ccccc2)c(OC)c1 ?
NPY Y1 blocker: 22.8*; NPY-Y2 antag: 20.4*; NPY-Y2 PAM-ag: -13.6; NPY1 pot ag: -17.4

How did O/N=C/c1cc(Br)ccc1OCc1ccc(F)cc1 do in these assays?
NPY Y1 blocker: 16.1; NPY-Y2 antag: 17.6*; NPY-Y2 PAM-ag: -2.3; NPY1 pot ag: -15.2

Results for COCC(=O)N1CCN(c2ccc([N+](=O)[O-])cc2)CC1 ?
NPY Y1 blocker: -4.6; NPY-Y2 antag: 4.1; NPY-Y2 PAM-ag: 18.9; NPY1 pot ag: 42.2*

What do the screens show for `CC1CCCN(CCCOc2ccc(Br)cc2Cl)C1` (stereo unspecified)?
NPY Y1 blocker: 21.1*; NPY-Y2 PAM-ag: -30.7; NPY1 pot ag: -6.6

What do the screens show for `Cn1nc(C(C)(C)C)cc1C(=O)Sc1cccc(Br)c1`?
NPY-Y2 PAM-ag: -3.9; NPY1 pot ag: -2.2

Source: PubChem BioAssay
